{
  "source": "paper PMC5508592",
  "about": "(The New England journal of medicine, 2016)",
  "key": {"[1]": {"system": "DhhCre;Nf1fl/fl model of neurofibromatosis type 1–related neurofibromas", "conditions": "cited from earlier work"}, "[2]": {"system": "phosphorylated extracellular signal-regulated kinase (ERK)", "assay": "Pharmacodynamics in mouse tumor samples", "conditions": "in vivo"}, "[3]": {"conditions": "children with low-grade gliomas; cited from earlier work"}, "[4]": {"assay_type": "in vivo"}, "[5]": {"system": "neurofibromatosis type 1–related plexiform neurofibromas", "assay": "Response evaluation by volumetric MRI analysis of plexiform neurofibroma volume", "assay_type": "in vivo, human"}, "[6]": {"system": "plexiform neurofibroma–related complications", "assay": "Anecdotal report of amelioration of complications of plexiform neurofibroma", "assay_type": "in vivo, human"}, "[7]": {"assay": "Plasma pharmacokinetics of selumetinib in patients during cycle 1", "assay_type": "in vivo, human", "procedure,_shortened": "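Pediatric patients who consented received oral test compound capsules every 12 h, continuously in 28-day cycles, at 20, 25 or 30 mg per square meter (nomogram by body-surface area). Plasma was sampled in cycle 1 on day 1 before dosing and 0.5, 1, 2, 3, 5, 8, 10–12, 24 and 30–36 h after, and on day 27 before dosing. Parent and N-desmethyl metabolite were assayed; noncompartmental PK analysis.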"}, "plexiform neurofibromas": {"system": "plexiform neurofibromas", "conditions": "4 of 83 patients; phase 2 trial; cited from earlier work"}, "[8]": {"conditions": "20-mg group, 7 patients with condition at baseline"}, "[9]": {"conditions": "25-mg group, 3 patients with condition at baseline"}, "[10]": {"conditions": "30-mg group, 3 patients with condition at baseline"}},
  "note": "Read-outs that look alike come from different tables or passages of the source.",
  "data": [
    {"molecule": "O=C(NOC[C@H](O)CO)c1ccc(F)c(F)c1Nc1ccc(I)cc1F", "note": "[PD0325901]", "values": [
      {"measurement": "Effect on neurofibroma volume", "setting": "[1]", "value": "tumor shrinkage in the majority of mice"}
    ]},
    {"molecule": "Cn1cnc2c(F)c(Nc3ccc(Br)cc3Cl)c(C(=O)NOCCO)cc21", "note": "[selumetinib]", "values": [
      {"measurement": "Phosphorylated ERK in mouse tumor samples", "setting": "[2]", "value": "transient decrease"},
      {"measurement": "Maximum tolerated dose", "setting": "[3]", "value": 25, "unit": "mg per square meter"},
      {"measurement": "Tolerability of 30 mg per square meter relative to maximum tolerated dose", "setting": "[4]; 30 mg per square meter twice daily", "value": "exceeded the maximum tolerated dose"},
      {"measurement": "Maximum tolerated dose", "setting": "[4]; children, oral, every 12 hours, continuous dosing in 28-day cycles, approximately 60% of the recommended adult dose", "value": 25, "unit": "mg per square meter"},
      {"measurement": "Dose-limiting toxic effect: cellulitis", "setting": "[4]; human, in vivo", "value": "Grade 3 (2 patients)"},
      {"measurement": "Dose-limiting toxic effect: decreased left ventricular ejection fraction", "setting": "[4]; human, in vivo", "value": "Grade 3 (1 patient)"},
      {"measurement": "Dose-limiting toxic effect: rash", "setting": "[4]; human, in vivo", "value": "Grade 3 (1 patient)"},
      {"measurement": "Dose-limiting toxic effect: urticaria", "setting": "[4]; human, in vivo", "value": "Grade 3 (1 patient)"},
      {"measurement": "Dose-limiting toxic effects in later cycles: cellulitis", "setting": "[4]; human, in vivo", "value": 1, "unit": "patient"},
      {"measurement": "Dose-limiting toxic effects in later cycles: creatine kinase elevation", "setting": "[4]; human, in vivo", "value": 4, "unit": "patients"},
      {"measurement": "Dose-limiting toxic effects in later cycles: oral mucositis", "setting": "[4]; human, in vivo", "value": 3, "unit": "patients"},
      {"measurement": "Left ventricular ejection fraction after decrease", "setting": "[4]; human, in vivo", "value": 50, "unit": "%"},
      {"measurement": "Serial ophthalmologic examinations", "setting": "[4]; human, in vivo", "value": "no abnormalities, with the exception of a grade 1 asymptomatic cataract at cycle 16 in 1 patient"},
      {"measurement": "Severity of most selumetinib-related adverse events", "setting": "[4]; human, in vivo", "value": "mild (grade 1)"},
      {"measurement": "Treatment stopped because of dose-limiting toxic effects", "setting": "[4]; human, in vivo", "value": 1},
      {"measurement": "Effect on height or weight", "setting": "[4]; in vivo", "value": "No measurable effect"},
      {"measurement": "Reversibility of dose-limiting toxic effects", "setting": "[4]; in vivo", "value": "reversible"},
      {"measurement": "Partial response, documented progressive disease at enrollment", "setting": "[5]; 5 of 9 patients", "value": 56, "unit": "%"},
      {"measurement": "Partial response, no previous volumetric data available at enrollment", "setting": "[5]; 6 of 7 patients", "value": 86, "unit": "%"},
      {"measurement": "Median time free of progression", "setting": "[5]; 9 patients with confirmed tumor growth before enrollment, range, 23 to 46", "value": 26, "unit": "cycles"},
      {"measurement": "Confirmed partial response", "setting": "[5]; 17 of the 24 patients, tumor volume decrease from baseline ≥20%", "value": 71, "unit": "%"},
      {"measurement": "Median best response (range)", "setting": "[5]; 20-mg group (N = 12)", "value": "−31 (−6 to −47) % volume change from baseline"},
      {"measurement": "Median time to best response (range)", "setting": "[5]; 20-mg group (N = 12)", "value": "22 (5 to 42) mo"},
      {"measurement": "Partial response", "setting": "[5]; 20-mg group (N = 12), tumor volume decrease from baseline ≥20% for at least 4 weeks", "value": "9 (75) no. (%)"},
      {"measurement": "No. with response, insufficient information on progression status at entry", "setting": "[5]; 20-mg group, of 4 patients", "value": 3},
      {"measurement": "No. with response, nonprogressive disease at trial entry", "setting": "[5]; 20-mg group, of 4 patients", "value": 4},
      {"measurement": "No. with response, progressive disease at trial entry", "setting": "[5]; 20-mg group, of 4 patients", "value": 2},
      {"measurement": "Median best response (range)", "setting": "[5]; 25-mg group (N = 6)", "value": "−34 (−16 to −44) % volume change from baseline"},
      {"measurement": "Median time to best response (range)", "setting": "[5]; 25-mg group (N = 6)", "value": "18 (9 to 22) mo"},
      {"measurement": "Partial response", "setting": "[5]; 25-mg group (N = 6), tumor volume decrease ≥20%", "value": "5 (83) no. (%)"},
      {"measurement": "No. with response, insufficient information on progression status at entry", "setting": "[5]; 25-mg group, of 2 patients", "value": 2},
      {"measurement": "No. with response, progressive disease at trial entry", "setting": "[5]; 25-mg group, of 4 patients", "value": 3},
      {"measurement": "Median best response (range)", "setting": "[5]; 30-mg group (N = 6)", "value": "−19 (−13 to −34) % volume change from baseline"},
      {"measurement": "Median time to best response (range)", "setting": "[5]; 30-mg group (N = 6)", "value": "8 (5 to 24) mo"},
      {"measurement": "Partial response", "setting": "[5]; 30-mg group (N = 6), tumor volume decrease ≥20%", "value": "3 (50) no. (%)"},
      {"measurement": "No. with response, insufficient information on progression status at entry", "setting": "[5]; 30-mg group, of 1 patient", "value": 1},
      {"measurement": "No. with response, progressive disease at trial entry", "setting": "[5]; 30-mg group, of 1 patient", "value": 0},
      {"measurement": "No. with response, nonprogressive disease at trial entry", "setting": "[5]; 30-mg group, of 4 patients", "value": 2},
      {"measurement": "Tumor volume reduction since reinitiation at a reduced dose", "setting": "[5]; Patient 7 (30-mg group)", "value": 25, "unit": "%"},
      {"measurement": "Increase in plexiform neurofibroma volume from baseline after drug interruption", "setting": "[5]; Patient 7 (30-mg group), when selumetinib was restarted", "value": 9.6, "unit": "%"},
      {"measurement": "Median change from baseline in plexiform neurofibroma volume (best response)", "setting": "[5]; all 24 patients", "value": "−31", "unit": "%"},
      {"measurement": "Range of change from baseline in plexiform neurofibroma volume (best response)", "setting": "[5]; all 24 patients", "value": "−5.8 to −47", "unit": "%"},
      {"measurement": "Median time to maximum response", "setting": "[5]; all patients, range, 5 to 42", "value": 20, "unit": "cycles"},
      {"measurement": "Partial response, tumors assessed as stable at enrollment", "setting": "[5]; in vivo", "value": "2 of 2"},
      {"measurement": "Patients with partial response who maintain their response status to date", "setting": "[5]; in vivo", "value": "15 of the 17"},
      {"measurement": "Median duration of partial response", "setting": "[5]; range, 6 to 42", "value": 23, "unit": "cycles"},
      {"measurement": "Disease progression (tumor volume increase from baseline of ≥20%)", "setting": "[5]; to date", "value": "No patients have had disease progression"},
      {"measurement": "Motor dysfunction: no. of patients with improvement", "setting": "[6]; 20-mg group, 3 patients with condition at baseline", "value": 2},
      {"measurement": "Disfigurement: no. of patients with improvement", "setting": "[6]; [8]", "value": 2},
      {"measurement": "Pain: no. of patients with improvement", "setting": "[6]; [8]", "value": 4},
      {"measurement": "Motor dysfunction: no. of patients with improvement", "setting": "[6]; [9]", "value": 3},
      {"measurement": "Pain: no. of patients with improvement", "setting": "[6]; [9]", "value": 3},
      {"measurement": "Disfigurement: no. of patients with improvement", "setting": "[6]; 25-mg group, 6 patients with condition at baseline", "value": 3},
      {"measurement": "Motor dysfunction: no. of patients with improvement", "setting": "[6]; [10]", "value": 0},
      {"measurement": "Pain: no. of patients with improvement", "setting": "[6]; [10]", "value": 1},
      {"measurement": "Disfigurement: no. of patients with improvement", "setting": "[6]; 30-mg group, 5 patients with condition at baseline", "value": 0},
      {"measurement": "Drug exposure with increasing dose", "setting": "[7]; 20 to 30 mg per square meter", "value": "less than dose-proportional"},
      {"measurement": "Selumetinib plasma concentrations versus N-desmethyl metabolite", "setting": "[7]; plasma", "value": "exceeded those of the N-desmethyl metabolite at all time points"},
      {"measurement": "Absorption", "setting": "[7]; plasma, cycle 1, 18 patients", "value": "absorbed rapidly"}
    ]},
    {"molecule": "pegylated interferon alfa-2b", "values": [
      {"measurement": "Patients with tumor volume decrease from baseline of at least 20%", "setting": "plexiform neurofibromas", "value": 5, "unit": "%"}
    ]}
  ]
}
